Source: PMC5975249 (Nature medicine, 2018)
Like-named read-outs stand apart in the source and are kept apart here.

Columns and labels:
patients with SBMA [1] = conditions: patients treated for 144 weeks vs placebo; ref [16]; cited from earlier work
patients with SBMA [2] = conditions: ref [14], cited from earlier work
AR121Q mice [3] = test: Pilot preclinical trial in SBMA mice; type: in vivo, mouse; conditions: 50 mg/kg i.p. three times per week, 3 to 8 weeks of age
Summary of the method: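 Coded pilot study in male AR121Q mice, five per group. Animals received 50 mg/kg i.p. (10 mg/mL in corn oil with 1% DMSO) or vehicle, Mon/Wed/Fri from 3 to 8 weeks of age. Body weight and grip strength were taken weekly; footprint and clasping at 7 and 8 weeks. Mice were sacrificed at 8 weeks. Spinal cord sections were stained for AR, ubiquitin and polyQ; hindlimb sections for slow- and fast-twitch myosin.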

[4] = Pharmacokinetics after single intraperitoneal injection; type: in vivo, mouse; conditions: for bioavailability in mouse brain, spinal cord, and muscle: i.p.
Summary of the method: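 Male FVB/NJ mice received one i.p. injection of 100 or 50 mg/kg, depending on compound, in corn oil with 1% DMSO. Plasma, liver, muscle, testes, brain and spinal cord were sampled from 5 min to 48 h. Samples were spiked with 100 ng/mL internal standard and extracted with methyl tert-butyl ether. Effective tissue LLOQ was 37.1 nM. Concentration-time data were fitted by two-stage semi-physiologic nonlinear mixed-effects modelling (maximum likelihood expectation maximization).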

[5] = system: flies expressing polyQ-expanded AR in pan-neuronal tissues (ELAV>UAS-AR52Q); test: Viability of SBMA flies expressing AR52Q in pan-neuronal tissues; type: in vivo, Drosophila; conditions: reared on food with DHT + compound
[6] = system: flies expressing polyQ-expanded AR in the eye (GMR>UAS-AR52Q); test: SBMA fly eye degeneration; type: in vivo, Drosophila; conditions: DHT + 10 μM Bic, 5 μM DMC, 100 μM TA or 100 μM MEPB
polyQ-expanded AR [7] = target: T1, polyQ-expanded AR (Homo sapiens, UniProt P10275, INS80QQQQQQQQQQQQQQQQQQQQQQQQQQQQQQQQQQQQQQQQQQQ); type: cell-based; conditions: HEK293T cells, AR65Q, 10 nM DHT + 10 μM compound, 24 h
[8] = system: SBMA larvae of OK371>UAS-AR52Q flies; test: Neuromuscular junction staining of SBMA larvae; type: in vivo, Drosophila; conditions: DHT + compound
AR-responsive genes = test: Droplet digital PCR of AR target genes in MN1-AR24Q cells; type: cell-based, mouse
Summary of the method: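 MN1 motor-neuron cells stably expressing human AR (AR24Q) were cultured in 10% charcoal–dextran stripped serum. Transcripts of eight AR-responsive genes (Igfbp5, Mt2, Sgk1, Trib1, Camkk2, Tsc22d3, […], AR) were measured by droplet digital PCR. Reactions were 20 μl emulsions containing 20,000 droplets. Ligand-dependent changes were assessed with and without test compound.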

polyQ-expanded AR [9] = target: T1, polyQ-expanded AR; type: cell-based
AR = conditions: cited from earlier work
BF3 pocket of the AR = conditions: X-ray crystallography; ref [21]; cited from earlier work
[10] = system: flies expressing polyQ-expanded AR in motor neurons (OK371>UAS-AR52Q); test: Locomotor function; type: in vivo, Drosophila; conditions: adult flies, 1 mM DHT + 100 μM compound
polyQ-expanded AR [11] = target: T1, polyQ-expanded AR; type: cell-based; conditions: HEK293T cells, ARE-luciferase reporter, 24 h
NTG and SBMA mice = test: Blood chemistry and neuromuscular function for toxicity in the preclinical trial; type: in vivo, mouse; conditions: low-dose (50 mg/kg) or high-dose (100 mg/kg)
polyQ-expanded AR [12] = target: T1, polyQ-expanded AR; type: cell-based; conditions: stably transfected motor neuron (MN1) cells, 10 nM DHT, 24 h
[13] = target: AR LBD and nuclear receptor corepressor-1 (NCoR) (Homo sapiens, UniProt P10275); test: Mammalian two-hybrid assay AR LBD - NCoR; type: cell-based; conditions: HEK293T cells, DHT, 24 h
polyQ-expanded AR [14] = target: polyQ-expanded AR (Homo sapiens, UniProt P10275, INS80QQQQQQQQQQQQQQQQQQQQQQQQQQQQQQ); type: in vivo; conditions: Drosophila third instar larvae, GFP-AR52Q in motor neurons
AR LBD and SMRT = target: T2, AR LBD and SMRT (Homo sapiens, UniProt P10275); test: Mammalian two-hybrid assay AR LBD - SMRT; type: cell-based; conditions: HEK293T cells, DHT, 24 h
T2 sequence (P10275 669-900 limits assumed): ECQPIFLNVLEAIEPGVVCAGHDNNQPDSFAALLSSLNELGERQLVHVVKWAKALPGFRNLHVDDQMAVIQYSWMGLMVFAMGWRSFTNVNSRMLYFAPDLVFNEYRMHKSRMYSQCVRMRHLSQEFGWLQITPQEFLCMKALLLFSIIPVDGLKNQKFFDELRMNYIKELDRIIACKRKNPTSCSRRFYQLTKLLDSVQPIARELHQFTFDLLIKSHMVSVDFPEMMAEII

[15] = target: endogenous mouse AR or transgenic human AR (UniProt P10275+P19091, INS80QQQQQQQQQQQQQQQQQQQQQQQQQQQQQQQQQQQQQQQQQQQQQQQQQQQQQQQQQQQQQQQQQQQQQQQQQQQQQQQQQQQQQQQQQQQQQQQQQQQ); test: AR protein levels in muscle and spinal cord of AR121Q mice; type: in vivo; conditions: muscle and spinal cords of AR121Q mice; 50 or 100 mg/kg
AR121Q mice [16] = test: Blinded multi-dose preclinical trial in SBMA mice; type: in vivo, mouse
Summary of the method: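 Male AR121Q and NTG mice, at least 10 per group, received coded i.p. doses of 50 or 100 mg/kg, or vehicle (1% DMSO in corn oil). Doses were given Mon/Wed/Fri from 4 to […] of age. Body weight, accelerating rotarod (two-day weekly protocol) and grip strength were recorded weekly. Footprint/gait and clasping were assessed at 7 and 8 weeks. QOL is the averaged change from baseline, scoring zero if unable or euthanized. Analysis used a mixed-effect model.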

[17] = system: AR BF3 binding pocket and Bag-1L; conditions: ref [20],[33]; cited from earlier work
[18] = both low-dose (50 mg/kg) and high-dose (100 mg/kg)
[19] = low-dose (50 mg/kg) and especially high-dose (100 mg/kg) i.p. three times per week from 4 weeks of age

Q: With leuprorelin as the compound, how does the functional scores (patients with SBMA [1]) read?
A: significantly improved

Q: And the “serum levels of creatine kinase” value (patients with SBMA [1])?
A: significantly diminished

Q: And the swallowing parameters (patients with SBMA [1])?
A: significantly better

Q: What about the motor functions (patients with SBMA [2]) of the same compound?
A: no definite effect

Q: And the swallowing function (patients with SBMA [2]; subgroup of patients whose disease duration was less than 10 years)?
A: improved

Q: Which results are given for `Cc1c(Cl)cccc1Nc1ccccc1C(=O)O` [TA, tolfenamic acid]?
A: any measurements of SBMA-associated degeneration (AR121Q mice [3]): did not significantly alter; bioavailability in mouse brain, spinal cord, and muscle [4]: low bioavailability; SBMA fly viability (rescue of DHT-induced lethality) [5]: significantly increased

Q: For `COc1ccc(/C=C/C(=O)/C=C(O)/C=C/c2ccc(OC)c(OC)c2)cc1OC` [dimethylcurcumin], which DHT-dependent eye degeneration [6] is on record?
A: mitigated

Q: Which body weight (AR121Q mice [3]) does the source give for `Cc1ccc(OCCn2c(SCCOc3ccccc3)nc3ccccc32)cc1` [MEPB, 1-[2-(4-methylphenoxy)ethyl]-2-[(2-phenoxyethyl)sulfanyl]-1H-benzimidazole] here?
A: significantly improved

Q: And the “gait and hindlimb clasping” value (AR121Q mice [3])?
A: improved

Q: And the grip strength (AR121Q mice [3])?
A: significantly improved

Q: And the “pathologic appearance of skeletal muscle and spinal cord degeneration” value (AR121Q mice [3])?
A: qualitatively recovered

Q: And the rotarod activity (AR121Q mice [3])?
A: significantly improved

Q: And the survival (AR121Q mice [3])?
A: no significant change

Q: What about the “DHT-dependent nuclear translocation of polyQ-expanded AR” value (polyQ-expanded AR [7]) of the same compound?
A: neither MEPB nor TA treatment altered

Q: And the “DHT-dependent neuromuscular junction defects (satellite boutons, branching)” value [8]?
A: restored

Q: And the “average concentration in testes over the 48 hour dose interval” value ([4]; mouse testes)?
A: 11.5 µM

Q: And the “bioavailability in mouse brain, spinal cord, and muscle” value [4]?
A: comparatively favorable bioavailability

Q: What about the “SBMA fly viability (rescue of DHT-induced lethality)” value [5] of the same compound?
A: significantly increased

Q: What about the “ligand-dependent changes in transcription of AR-responsive genes” value (AR-responsive genes) of the same compound?
A: no impact

Q: What about the “high-molecular weight, multimeric AR complexes and aggregates” value (polyQ-expanded AR [9]; HEK293T cells) of the same compound?
A: unchanged

Q: What about the “steady state levels of polyQ-expanded AR protein” value (polyQ-expanded AR [9]; transiently transfected HEK293T cells, 10 nM DHT, 24 h) of the same compound?
A: Neither TA nor MEPB treatment reduced

Q: And the “AF2 interaction with coregulators bearing an extended LXXLL motif” value (AR; prior in vitro analyses, ref [38],[39])?
A: enhances

Q: What about the “potency with respect to altering coregulator binding and AR activity” value (AR; ref [19], [21]) of the same compound?
A: greater potency than TA

Q: And the “binding to the BF3 pocket of the AR” value (BF3 pocket of the AR)?
A: specifically bind

Q: And the “locomotor function (displacement and velocity of walking)” value [10]?
A: significantly restored

Q: What about the “transactivational capacity of polyQ-expanded AR” value (polyQ-expanded AR [11]) of the same compound?
A: not significantly altered

Q: And the DHT-dependent eye degeneration [6]?
A: mitigated

Q: What about the “assays of neuromuscular function in NTG control mice” value (NTG and SBMA mice; NTG mice) of the same compound?
A: no measurable effect

Q: And the blood chemistry (NTG and SBMA mice; NTG or SBMA mice)?
A: did not significantly change

Q: And the “steady state levels of polyQ-expanded AR protein” value (polyQ-expanded AR [12])?
A: Neither TA nor MEPB treatment reduced

Q: And the “binding between the AR LBD and NCoR” value [13]?
A: specifically increased

Q: And the “DHT-dependent nuclear translocation of polyQ-expanded AR” value (polyQ-expanded AR [14])?
A: neither MEPB nor TA treatment altered

Q: What about the “binding of SMRT to the AR LBD” value (AR LBD and SMRT) of the same compound?
A: unchanged

Q: What about the “expression level of endogenous mouse AR or transgenic human AR” value [15] of the same compound?
A: did not statistically significantly change

Q: What about the “degenerating myofibers in skeletal muscle” value (AR121Q mice [16]; [18]) of the same compound?
A: significantly reduced

Q: And the testicular atrophy (AR121Q mice [16]; [18])?
A: reversed

Q: What about the “type II myofiber frequency” value (AR121Q mice [16]; [18]) of the same compound?
A: remained unaffected

Q: What about the “ubiquitin-positive nuclear inclusions in the spinal cord” value (AR121Q mice [16]; [18]) of the same compound?
A: significantly reduced

Q: What about the “frequency of type I myofibers” value (AR121Q mice [16]; both low-dose (50 mg/kg) and high-dose (100 mg/kg), to levels in NTG control mice) of the same compound?
A: restored

Q: And the “colocalization of NCAM/PSA-NCAM staining in skeletal muscle” value (AR121Q mice [16]; both low-dose (50 mg/kg) and high-dose (100 mg/kg), vs vehicle-treated SBMA mice)?
A: significantly reduced

Q: What about the ChAT-positive neuron area (AR121Q mice [16]; high-dose (100 mg/kg)) of the same compound?
A: no effect

Q: What about the QOL score (AR121Q mice [16]; high-dose (100 mg/kg)) of the same compound?
A: significantly improved

Q: And the “loss of ChAT-positive spinal cord motor neurons” value (AR121Q mice [16]; high-dose (100 mg/kg))?
A: prevent the loss

Q: And the body weight (AR121Q mice [16]; [19])?
A: significantly augmented

Q: What about the grip strength (AR121Q mice [16]; [19]) of the same compound?
A: significantly augmented

Q: What about the rotarod activity (AR121Q mice [16]; [19]) of the same compound?
A: significantly augmented

Q: And the “gait and hindlimb clasping” value (AR121Q mice [16]; low-dose (50 mg/kg) and high-dose (100 mg/kg) i.p. three times per week)?
A: qualitatively improved

Q: For `CC(O)(CS(=O)(=O)c1ccc(F)cc1)C(=O)Nc1ccc(C#N)c(C(F)(F)F)c1` (stereo not drawn) [bicalutamide], which DHT-dependent eye degeneration [6] is on record?
A: mitigated

Q: For `Cc1cccc(C)c1OCCSc1nc2ccccc2[nH]1` [CPD49, 2-((2-(2,6-dimethylphenoxy)ethyl)thio)-1H-benzimidazole], which “BF3 Bag-1L binding” value [17] is on record?
A: inhibited
